Screens (PubChem)
Compounds with a hit are over-represented: about 0.77% of the library has one in this group of screens.
Efa HMGR inh: E. faecalis class II HMG-CoA reductase inhibition; purified E. faecalis HMGR, NADPH absorbance 340 nm kinetic; inhibition, % at 10 µM; actives 0.41% (n = 190,000); AID 1066;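 active means inhibition above a set limit, the median over all tested compounds plus 3 SD, cut at about 9.5% in these data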;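 further: enzyme runs in reverse so mevalonate oxidation gives rising NADPH absorbance; 0% = complete reaction with DMSO and 100% = background rate lacking mevalonate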
PERK inh: human PERK inhibition, primary cell-based screen. Q9NZJ5. CHO PERK-DD fusion, SEAP luminescence translation reporter. inhibition, % at 5.6 µM. actives 0.17% (n = 220,000);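 active means inhibition above the mean inhibition of all tested compounds plus 3 SD, set separately per screening campaign, cut at about 2.9% in these data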;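 further: PERK kinase domain activated by AP20187 dimerizer at 100 nM; 0% = DMSO with dimerizer and 100% = rapamycin at 8.4 µM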
Furin inhibitor: inhibitors of human furin; P09958; purified furin, fluorogenic substrate cleavage; inhibition, % at 20 µM or 30 µM; actives 0.061% (n = 220,000); AID 463115; in the data active means inhibition above about 25%
Target sequence (P09958 108-714 limits assumed): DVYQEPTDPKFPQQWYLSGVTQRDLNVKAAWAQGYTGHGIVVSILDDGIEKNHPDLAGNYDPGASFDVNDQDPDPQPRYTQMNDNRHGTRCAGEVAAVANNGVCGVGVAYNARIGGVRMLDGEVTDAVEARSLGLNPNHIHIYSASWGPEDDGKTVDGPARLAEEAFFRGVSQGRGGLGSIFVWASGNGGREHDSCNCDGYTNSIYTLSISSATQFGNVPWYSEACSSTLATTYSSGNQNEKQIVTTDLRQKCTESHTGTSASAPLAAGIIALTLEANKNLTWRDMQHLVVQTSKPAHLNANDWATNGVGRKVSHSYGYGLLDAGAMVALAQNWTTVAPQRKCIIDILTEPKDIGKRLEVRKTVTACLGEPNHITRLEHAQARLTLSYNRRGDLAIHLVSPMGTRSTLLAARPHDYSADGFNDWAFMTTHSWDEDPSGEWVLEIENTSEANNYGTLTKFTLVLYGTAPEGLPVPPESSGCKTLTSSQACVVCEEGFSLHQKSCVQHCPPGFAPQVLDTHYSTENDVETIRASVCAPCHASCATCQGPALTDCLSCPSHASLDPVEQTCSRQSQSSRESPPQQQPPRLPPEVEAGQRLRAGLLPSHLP
Rad51 HR inh: blocks human Rad51 in homologous recombination | Q06609 | hRad51 DNA strand exchange, fluorescence dequenching | inhibition, % at 10 µM | actives 0.085% (n = 200,000) | AID 1385;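 active means inhibition above 40% at the single screening dose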;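 further: 0% = DMSO control wells and 100% = blanks with heterologous ssDNA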
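Assay system: Human Rad51 nucleoprotein filaments preassembled on unlabelled ssDNA | Reagent: Donor/quencher-labelled 47-bp dsDNA substrate | Doses: One concentration, 10 µM final | Times: 37 °C 15-min filament assembly, 30-min compound preincubation, 15-min exchange | Technique: Fluorescein emission 520 nm, excitation 485 nm | Benchmarks: Plate control and blank wells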
ABCG2 inh: inhibitors of human ABCG2 transporter, ABCB1 counter-screen. Q9UNQ0. IgMXP3 cells, JC-1 efflux, flow cytometry. inhibition, % at 6.6 µM. actives 0.1% (n = 190,000);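 active means inhibition above 80%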;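 further: 0% = DMSO and 100% = nicardipine control wells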
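Read-out basis: Efflux inhibition in percent versus controls | Test system: ABCG2 IgMXP3 and barcoded ABCB1 CCRF-Adr cell mix | Quantity: 3 million cells/mL in well | Schedule: 10 min at 25 °C | Control set: Nicardipine as high control, DMSO as low control | Reagent: JC-1 as fluorescent efflux pump substrate | Signal: Flow cytometry of retained JC-1 fluorescence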
ABCB1 block: blocks JC-1 efflux by human ABCB1 transporter. AID 1326. actives 0.067% (n = 190,000). CCRF-Adr cells, flow cytometry. inhibition, % at 6.6 µM; in the data active means inhibition above about 40%;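 further: 0% = vehicle and 100% = reference inhibitor; higher value means more JC-1 retained so stronger ABCB1 efflux block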
Numbers without * were called inactive; i = inactive; x = no result given.

SMILES | Efa HMGR inh | PERK inh | Furin inhibitor | Rad51 HR inh | ABCG2 inh | ABCB1 block
Nc1cc2c(cc1[N+](=O)[O-])OCCOCCOCCO2 | 2.2 | 0.5 | -8.5 | -1.9 | 0.4 | 0.3
O=C1CN(C(=O)CSc2nnc3ccccn23)c2ccccc2N1 | 12.2* | 1.9 | -20.1 | -2.7 | -0.2 | 0.0
O=C(CCN1c2ccccc2Sc2ccccc21)OCC(=O)N1CCN(C(=O)c2ccco2)CC1 | -1.0 | -1.6 | -2.1 | -1.2 | 0.6 | 0.4
Cc1[nH]nc2c1C(c1ccc(O)cc1)C1=C(CC(C)(C)CC1=O)N2 (stereo not given) | -2.4 | 1.2 | 1.1 | 2.3 | 3.0 | 0.2
O=C1c2ccccc2C(=O)N1CCCCN1CCN(CCCCN2C(=O)c3ccccc3C2=O)CC1 | x | 1.4 | 25.8* | x | x | x
C=CCOc1c(Br)cc(CNn2nnnc2N)cc1OC | -0.7 | -0.1 | 1.7 | 4.6 | 15.2 | 0.7
COc1ccc(-c2cn3cccnc3n2)cc1NC(=O)c1cc(OC)c(OC)c(OC)c1 | 9.6* | 1.4 | -16.1 | -10.7 | 0.6 | 0.1
CCCOc1ccc(C2NC(=O)NC2=O)cc1 (stereo not given) | -2.2 | 0.8 | 26.7* | 10.3 | 10.8 | 1.6
COc1ccccc1NC(=O)c1cc(S(=O)(=O)N2CCOCC2)ccc1Cl | 0.9 | -1.1 | 29.0* | -1.9 | 3.0 | 0.7
CC1(C)CC(=O)C=C(NCCO)C1 | -6.2 | 3.1* | -18.3 | 8.0 | 0.1 | 0.1
Cc1nc2c([nH]1)C1(CCN(Cc3ccccc3)CC1)C(C#N)=C(N)O2 | 17.3* | -0.6 | -18.2 | -18.2 | 0.3 | 0.1
COC(c1ccccc1)c1nnc(CCC(=O)NCCC(C)C)o1 (stereo not given) | 16.1* | 0.1 | -22.7 | 8.8 | -1.5 | -1.6
CC1CCCCN1C(=O)CSc1nnc(CSc2ncccn2)n1C (stereo not given) | -3.2 | 2.6 | -0.4 | -9.3 | -4.2 | -6.5
COC(=O)/C=C1/SC(=NC(=O)c2ccc(F)cc2)NC1=O | x | 0.4 | -8.6 | 10.6 | x | x
Cc1cc(C)nc(NC(=O)Cc2ccc(Br)cc2)n1 | -8.0 | 0.3 | -13.8 | 36.3 | 0.0 | 1.2
O=C1S/C(=C\c2ccc(N3CCOCC3)o2)C(=O)N1c1ccccc1 | -1.2 | 1.9 | -9.1 | i | 1.5 | 0.1
O=C(NCCc1nc2ccccc2[nH]1)/C(=C/c1ccco1)NC(=O)c1ccccc1Br | 0.9 | 1.0 | -21.3 | 8.8 | -0.3 | 0.3
N=C1S/C(=C\c2cn[nH]c2-c2ccc(F)cc2)C(=O)N1c1ccccc1F | -6.1 | 0.9 | -17.8 | -5.9 | -5.7 | -1.4
Cc1cnc([N+](=O)[O-])n1CCOC(=O)NC(=O)c1ccc(F)cc1 | -8.1 | 0.3 | -14.6 | 7.1 | 2.2 | 0.7
Cc1noc(NS(=O)(=O)c2ccc(NC(=O)c3ccc(N4C(=O)c5ccccc5C4=O)cc3)cc2)c1C | 9.3 | 0.8 | -33.1 | 0.4 | 0.7 | -0.2
O=C(O)/C(=C\c1cccs1)c1ccccc1 | 12.3* | 0.9 | -20.1 | 3.1 | -0.1 | -0.2
Cc1cc(C)c(S(C)(=O)=O)c(Oc2ccc(F)cc2)n1 | 10.2* | 1.2 | -26.2 | x | 3.9 | 0.8
O=C1CC(c2ccccc2)CC(=O)C1=CN1CCCC1 (stereo not given) | x | -0.1 | 32.6* | 2.5 | x | x
NC(=O)Nc1ccc(C(=O)OCC(=O)Nc2ccc([N+](=O)[O-])cc2C(F)(F)F)cc1 | -1.4 | -0.1 | -7.2 | 3.1 | 7.7 | -0.2
COc1ccc(N(CC(=O)NCc2ccccc2C)S(=O)(=O)c2ccccc2[N+](=O)[O-])c(OC)c1 | 2.7 | -0.1 | 0.7 | -1.1 | -0.8 | 0.4
SMILES | Efa HMGR inh | PERK inh | Furin inhibitor | Rad51 HR inh | ABCG2 inh | ABCB1 block
COc1ccc(C(=O)N2CCN(c3ccc([N+](=O)[O-])c(NCCc4ccc(OC)c(OC)c4)c3)CC2)cc1 | -5.6 | -1.3 | -0.1 | -0.2 | 14.7 | 24.3
O=C1c2ccccc2C(=O)N1CCCN1CCN(CCCN2C(=O)c3ccccc3C2=O)CC1 | x | -0.4 | -15.5 | x | x | x
C/C(=N\N=C(N)N)c1ccc(C)c(C)c1 | x | 0.1 | -10.1 | x | x | x
O=C(NNC(=O)c1ccc(NC(=O)c2ccccc2)cc1)c1ccccc1 | 0.2 | 0.8 | -26.7 | 3.8 | -6.5 | -0.9
CC(NC(=O)COC(=O)c1cc(NS(=O)(=O)c2ccc(Cl)c([N+](=O)[O-])c2)ccc1O)C1CC2CCC1C2 (stereo not given) | 4.3 | 1.1 | -25.6 | 1.3 | -0.4 | 0.1
CCOC(=O)C1CCN(CC(=O)Nc2c(C(=O)OC)n(C)c3cccc(C)c23)CC1 | -1.8 | 0.3 | -13.2 | 69.1* | 2.8 | 1.1
CCOC(=O)c1sc(N/N=C/c2cccc(C)c2)nc1C | -0.6 | 0.7 | -12.2 | -0.3 | 0.7 | 0.0
COc1ccc(NC(=O)COC(=O)CCNS(=O)(=O)c2ccc(Cl)cc2)cc1 | x | 1.1 | -23.9 | 43.1* | x | x
Cc1nc2sc(C(=O)Nc3ccccc3)c(N)c2c(C)c1[N+](=O)[O-] | -7.1 | 0.0 | -8.4 | -5.1 | 17.2 | 2.1
O=C1NC(c2ccncc2)C(C(=O)c2cccs2)C(O)(C(F)(F)F)N1 (stereo not given) | -4.1 | 3.0* | -17.2 | -4.4 | -1.1 | -0.2
Cc1nc2scc(-c3cccs3)c2c(=O)n1CC(=O)O | -2.2 | 1.6 | -11.5 | 115.2* | -0.2 | -0.1
CCCCCCCCNC1=CC(=O)CC(C)(C)C1 | x | -1.8 | 3.7 | -2.5 | x | x
CC(C)Nc1ccc(Nc2ccnc3cc4ccccc4cc23)cc1 | x | -1.1 | -11.2 | 46.2* | x | x
O=C(CN1C(=O)COc2ccc(S(=O)(=O)N3CCOCC3)cc21)NCc1ccco1 | x | 1.9 | -25.7 | x | x | x
Cc1ccc(-n2nnc3c(=O)n(CC(=O)NCc4ccco4)cnc32)cc1 | -2.0 | 0.9 | -22.2 | 0.4 | 1.2 | 0.0
FC(F)(F)c1cccc(Oc2ccc3c(C(F)(F)F)cc(C(F)(F)F)nc3n2)c1 | -4.2 | 3.7* | -13.2 | 2.0 | 37.6 | -1.1
Cc1cccc(C)c1NC(=O)Cn1nnnc1N | 13.0* | 0.3 | -34.8 | -3.2 | 1.1 | 0.3
CC1CCN(c2ccc(NC(=O)c3cccnc3)cc2)CC1 | -4.4 | 2.1 | 25.3* | 6.5 | 6.1 | -2.9
O=C(NCCO)c1nc(NCCO)c2ccccc2n1 | -5.2 | 0.4 | -9.9 | 0.1 | 3.2 | 0.5
Cc1coc2cc3oc(=O)c4c(c3cc12)CCCC4 | 2.1 | 1.0 | -17.5 | -9.2 | 2.9 | 0.7
CC(NC(=O)/C(=C\c1ccco1)NC(=O)c1ccccc1Br)C(=O)O (stereo not given) | 10.4* | 1.9 | -21.2 | x | 0.1 | 0.3
Cn1c(=O)c(C(=O)CCl)c(N)n(Cc2ccccc2)c1=O | 2.8 | 0.0 | -11.4 | 0.9 | 0.3 | 0.3
O=C(O)c1ccc(NC(CSCc2ccccc2F)C(=O)O)c([N+](=O)[O-])c1 (stereo not given) | -4.0 | 0.5 | -21.4 | x | 1.8 | 1.1
COc1cccc(/C=C2/SC(=O)N(C)C2=O)c1OCc1ccc(C(=O)O)cc1 | 10.5* | 1.9 | -15.4 | -2.3 | 15.6 | -0.3
Cc1ccccc1NC(=O)c1sc(NC(=O)COc2ccccc2)c(C#N)c1C | -1.8 | 1.1 | -18.0 | x | -0.1 | -0.3
COc1ccc(NC(=O)c2ccccc2SC)cc1 | 9.6* | 0.5 | -35.3 | -2.9 | 0.6 | 0.4
